An excerpt weighted towards active compounds, which were near 2.7% of everything screened.
RAM network inh: yeast RAM network inhibition; inhibition, % at 50 µM; actives 1.8% (n = 190,000); S. cerevisiae dse1pr::URA3 reporter, 5-FOA growth OD615, 2 d; analog-sensitive cbk1-as2 kinase mutant strain; AID 868;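 active = inhibition above a set limit, 3 SD over mean compound inhibition, cut at about 8.4% in these data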;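 note: inhibition rescues growth on 5-FOA so higher OD means more RAM inhibition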
BB579 growth dn: reduces growth of yeast BB579 in restrictive medium. AID 804. S. cerevisiae BB579 growth, OD615, 48 h. actives 0.51% (n = 140,000). inhibition, % at 10 µM;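 active = inhibition above a set limit, 3 SD over the mean compound inhibition, cut at about 44% in these data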
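Test system: Saccharomyces cerevisiae DeaD strain BB579, replicative lifespan model yeast | Buffer or medium: Restrictive CSMM-D medium | Doses: One dose, 10 µM compound with 0.25% DMSO | Incubation: 48 h exposure, 30 °C | Detection: Culture absorbance at 615 nm | Control set: Amphotericin B at 10 µg/mL as positive control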
Yeast lifespan up: yeast lifespan extension. AID 775. actives 0.68% (n = 130,000). inhibition of the nicotinamide effect, % at 10 µM. S. cerevisiae growth with nicotinamide, OD615; deaD strain in restrictive glucose medium;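 active = inhibition above a set limit, placed 3 SD over the median of all compounds, cut at about 26% in these data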
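Material: Modified budding yeast, DeaD strain | Medium: Restrictive glucose medium | Probe or stimulus: 1.5 mM nicotinamide | Dosing: Single dose 10 µM compound, 0.25% DMSO | Times: 48 h at 30 °C | Technique: OD615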
SDO1 yeast rescue: sdo1-depleted yeast growth rescue; S. cerevisiae sdo1-depleted JHY4D growth rescue, OD600 30 h; active compounds read high; pdr5 snq2 efflux-pump mutant strain; actives 0.21% (n = 140,000); z-score at 10 µM; AID 817;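 active = z-score above 3 at both the 24 hr and the 30 hr optical density reads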
RAM efflux-def: restores 5-FOA growth of efflux-deficient yeast; shares compounds with RAM network inh; S. cerevisiae efflux-deficient reporter strain, 5-FOA growth OD615, 2 days; max inhibition, %; 1,200 tested, under 10 active; AID 1305; call rule not given here
Numbers stand for hits; . = inactive; / = no result given.

SMILES	RAM network inh	BB579 growth dn	Yeast lifespan up	SDO1 yeast rescue	RAM efflux-def
CS(=O)(=O)N(Cc1ccc(C(=O)NCCSCc2ccco2)cc1)c1ccccc1	12	.	.	.	.
COc1ccc(/C=C2\SC(=S)N(CC(=O)OCC(=O)Nc3ccc(C)cc3Cl)C2=O)cc1	13	/	/	/	.
CCc1ccccc1NC(=O)CN(C)C(=O)CSc1nn(-c2ccccc2)c(=S)s1	.	.	.	.	/
CCOc1ccccc1N1CCN(C(=O)C(Sc2ccccc2)c2ccccc2)CC1 (stereo not drawn)	.	.	.	.	/
CCOc1ccc2nc(NC(=O)CSc3nc(-c4ccccc4)c(C#N)c(=O)[nH]3)sc2c1	14	/	/	/	.
Cc1c(Cl)cccc1NC(=S)N1CCOCC1	.	.	.	.	/
CC(=C/c1ccccc1)/C=C1/SC(N2CCOCC2)=NC1=O	.	.	.	.	/
O=C(NCc1ccccc1)C1=C[C@H](c2ccc(C(F)(F)F)cc2)C[C@H](OCc2ccc(CO)cc2)O1	12	/	/	/	.
O=S(Cc1ccc(Br)cc1)Cc1nnc(SCc2ccc(Cl)cc2)n1-c1ccccc1 (stereo not drawn)	.	.	.	.	/
O=C(NNS(=O)(=O)c1ccccc1[N+](=O)[O-])c1ccccc1Cl	.	/	/	/	/
CCOCCCNC(=S)N1CCCN(c2nc3c(C)c(C)ccc3cc2C#N)CC1	22	/	/	/	.
COc1cc(SC#N)ccc1N=Cc1c(C)[nH]n(-c2ccc(Cl)cc2)c1=O	.	.	.	.	/
COc1ccc(CCN2C(=O)/C(=C\c3ccco3)SC2=S)cc1OC	12	/	/	/	.
CCOC(=O)CSc1nc2ccccc2c(=O)n1CC	.	.	.	.	/
COc1cc(S(=O)(=O)Nc2ccccc2)ccc1N=Cc1c(C)[nH]n(-c2ccc(C)cc2)c1=O	13	.	.	.	.
COc1ccc(NC(=O)c2cc(-c3ccccc3OC)on2)cc1	.	.	.	.	/
CCOC(=O)c1cccc(NC(=O)C2(S(=O)(=O)c3ccc(Cl)cc3)CC2)c1	.	.	.	.	/
O=C(O)c1cc(N2N=C(C(F)(F)F)/C(=C/C=C/c3ccco3)C2=O)ccc1Cl	14	/	/	/	.
O=C(C(Sc1ccccc1)c1ccccc1)N1CCN(c2ccccc2)CC1 (stereo not drawn)	21	.	.	.	.
NC(=O)c1ccc(NC(=O)CCCN2C(=O)c3ccccc3C2=O)cc1	.	.	.	.	/
CCC(C)C1NC(=S)N(C2CCCCC2)C1=O (stereo not drawn)	.	.	.	.	/
CC(C)S(=O)(=O)C1=NSC2=NC(=O)/C(=C\c3ccc(-c4ccccc4)o3)C(=N)N21	14	.	.	.	.
Cc1cc(NC(=O)CSc2nc3ccsc3c(=O)n2Cc2ccccn2)n[nH]1	20	.	.	.	.
C/C(CC1CC2=C(CC1(C)C)C(C)(C)CCC2)=N\NC(N)=S (stereo not drawn)	13	.	.	.	.
CC(C)CCNC(=O)C(c1cccnc1)N(CCc1ccccc1)C(=O)Cn1nnc2ccccc21 (stereo not drawn)	.	.	/	.	/
SMILES	RAM network inh	BB579 growth dn	Yeast lifespan up	SDO1 yeast rescue	RAM efflux-def
CN(C)Cc1cc(C(C)(C)c2cc(CN(C)C)c(O)c(CN(C)C)c2)cc(CN(C)C)c1O	.	.	.	.	/
Cc1ccccc1OCC(=O)OCC(=O)c1ccc(OC(=O)c2ccccc2)cc1	14	.	.	.	.
CC(=O)/C(=C/c1ccccc1)C(=O)Nc1ccccc1C	.	/	/	/	/
CC(=O)c1ccc(OCc2ccc(C(=O)c3ccccc3)cc2)cc1	.	/	/	/	/
COc1cc2c(cc1NC(=O)CSc1nc3ccc(C)cc3[nH]1)oc1ccccc12	.	.	.	.	/
O=C(CSc1nc2ccccc2c(=O)n1Cc1ccco1)c1ccc(F)cc1	.	.	.	.	/
CSCCC(NC(=O)c1ccccc1)C(=O)N/N=C(\C)c1ccccc1 (stereo not drawn)	.	.	.	.	/
Cc1cc(C)n(-c2ccc(C(=O)Oc3ccc4c(c3)OCO4)cc2)n1	13	.	.	.	.
CCCCn1c(O)c(/C=C/C=C/C=Nc2ccccc2)sc1=S	13	/	/	/	.
COCCCNC(=O)c1cc(=O)n(Cc2ccc(Cl)cc2)c2ccccc12	.	/	/	/	/
COc1ccc(NC(=O)c2c(C(F)(F)F)nn(C)c2SCc2ccccc2)cc1	.	.	.	.	/
CCCc1ccc(C2C3=C(CC(C)(C)CC3=O)NC3=C2C(=O)c2ccccc23)cc1 (stereo not drawn)	.	.	.	.	/
O=C(CCc1ccc(CCC(=O)c2cccs2)s1)c1cccs1	17	.	.	.	.
COc1ccc(OC)c(NC(=O)CSCc2cnn(-c3ccccc3)c2-n2cccc2)c1	16	.	.	.	.
O=C(Nc1nc2ccccc2s1)C1CC(=O)N(c2ccc(Br)cc2)C1 (stereo not drawn)	.	.	.	.	/
O=c1c2ccccc2nc(SCc2cccc(F)c2)n1-c1cccc(S(=O)(=O)N2CCCC2)c1	13	.	.	.	.
COc1cc(NC(=O)COC(=O)/C=C/c2ccc(OC)c(OC)c2)cc(OC)c1	.	/	/	/	/
COc1ccc(C2CC(c3ccccc3)=NN2c2ccc(/C=N/NC(=O)c3ccncc3)cc2)cc1 (stereo not drawn)	13	.	.	.	.
O=C(CN1CCCC1)NN=C(c1ccccc1)c1ccccc1	.	/	/	/	/
Clc1ccc(-c2csc(Nc3ccccc3)[n+]2Cc2ccco2)c(Cl)c1	14	/	/	/	.
COc1ccc(/C=C(\C#N)C(=O)NCCc2ccccc2)cc1OCc1ccccc1	18	.	.	.	.
COc1cccc(Oc2cn[nH]c2-c2ccc(O)cc2O)c1	.	.	.	.	/
CCN1C2=NCCCN2c2ccccc21	.	.	.	.	/
COC(=O)c1ccc(Cl)c(NC(=O)CN2CCN(C)CC2)c1	.	.	.	.	/
CCOC(=O)c1ccccc1NC(=O)c1c(O)c2ccccc2n(CC)c1=O	11	.	.	.	.
SMILES	RAM network inh	BB579 growth dn	Yeast lifespan up	SDO1 yeast rescue	RAM efflux-def
N#Cc1c(NC(=O)c2cc(-n3cnnc3)ccc2Cl)sc2c1CCCC2	.	.	.	.	/
CCN(CC)S(=O)(=O)c1cccc(-c2nnc(SCCOc3ccccc3)o2)c1	13	.	.	.	.
O=C(COC(=O)CNS(=O)(=O)c1cccc(Br)c1)Nc1ccccc1Sc1ccccc1	15	.	.	.	.
Cc1cc(C)c(NC(=O)/C(=C/c2ccccc2)c2ccccc2)c(C)c1	13	.	.	.	.
CCOC(=O)CSc1nc(-c2ccccc2)nc2ccc(F)cc12	13	.	.	.	.
Cc1nnc(SCC(=O)NNC(=O)COc2ccc(Cl)cc2)s1	.	/	/	/	/
CC(=O)Nc1ccc(OC(F)(F)C(F)F)c(NC(C)=O)c1	.	.	.	.	/
O=C(CSc1nnc(-c2ccccc2Br)o1)N1CCc2ccccc2C1	17	.	.	.	.
CCn1c(=O)c(C(=O)NCc2cccnc2)c(O)c2ccccc21	.	.	.	.	/
CCN(c1ccccc1)S(=O)(=O)c1ccc(OC)c(N=N/C(C(=O)Nc2ccccc2)=C(/C)O)c1	.	/	/	/	/

Assay outcomes as filed in PubChem.
